Experimental data: ChEMBL document CHEMBL2346576, “α-Selective glycosylation affords mucin-related GalNAc amino acids and diketopiperazines active on Trypanosoma cruzi” (Bioorg Med Chem, 2013)
The source made the active and inactive calls. The calls are words filed in the database; no cut-off is given here.

Key:
[1] = Inhibition of C-terminal truncated recombinant Trypanosoma cruzi trans-sialidase assessed as decrease in substrate MuNANA hydrolysis at 1 mM preincubated with enzyme for 10 mins prior to substrate addition measured after 10 mins by continuous fluorimetric assay
Procedure, shortened: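 His-tagged 70 kDa recombinant enzyme retaining the catalytic N-terminal domain. Run in triplicate in phosphate buffer pH 7.4; enzyme and inhibitor (25 µL of 4.0 mM solution) preincubated 10 min at 26 °C. MuNANA then added to 0.1 mM final; fluorescence of released Mu read after 10 min (ex 360/em 460 nm). %I = 100×(1−Vi/V0); pyridoxal phosphate as control.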

Trypanosoma cruzi [2] = test: Antitrypanosomal activity against trypomastigote form of Trypanosoma cruzi Tulahuen expressing beta galactosidase infected in rhesus monkey LLC-MK2 cells assessed as inhibition of parasite viability treated at 24 hrs post-infection measured after 4 days by CPRG based colorimetric assay; assay type: functional, organism-based
Procedure, shortened: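 LLC-MK2 cells at 2×10^3/well in phenol red-free RPMI, grown 24 h, infected with 1×10^4 Tulahuen-lacZ trypomastigotes. Compound added 24 h later at 0.5–0.0035 mM (8 concentrations). After 4 days, PBS with 0.5% Triton X-100 and 100 μM CPRG added; 4 h at 37 °C, absorbance 570 nm. IC50 from three independent experiments, each in duplicate.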

[3] = Cytotoxicity against C57BL/6 mouse spleen cell assessed as cell death at 7.8 to 500 uM after 24 hrs by propidium iodide staining based flow cytometry; assay type: tissue-based
Procedure, shortened: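 Spleen cells from C57BL/6 mice were dissociated, red cells lysed for 5 min (0.17 M Tris-HCl pH 7.5 : 0.16 M NH4Cl, 1:9), and cells grown in RPMI 1640 with 10% FBS and antibiotics at 5×10^5 cells/well with compounds for 24 h at 37 °C. The positive control was 0.5% Tween 20. Dead cells were stained with 10 µg/mL propidium iodide and counted by flow cytometry. Three independent experiments were run in duplicate.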

Trypanosoma cruzi [4] = test: (§1) Antitrypanosomal activity against amastigote form of Trypanosoma cruzi Tulahuen infected in african green monkey Vero cells assessed as decrease in number of intracellular parasites at 0.06 to 0.5 mM treated after removal of parasite on cell supernatant following 12 hrs of infection measured after 24 hrs by Giemsa staining based optical microscopy; assay type: functional, organism-based
Procedure, shortened: (§2)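 Vero cells plated at 2×10^4/well on 8-well chamber slides; after 12 h infected with 2×10^5 trypomastigotes/well for 12 h, washed with PBS, then compound added for 24 h at 37 °C. Giemsa-stained, parasites per cell counted by light microscopy in at least 200 cells/well. Two independent experiments, each in triplicate.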

[5] = Inhibition of C-terminal truncated recombinant Trypanosoma cruzi trans-sialidase assessed as decrease in substrate MuNANA hydrolysis preincubated with enzyme for 10 mins prior to substrate addition measured after 10 mins by continuous fluorimetric assay
Trypanosoma cruzi [6] = test: as §1, with “parasites” for “parasites at 0.06 to 0.5 mM”; assay type: functional, organism-based; procedure, shortened: as §2

Row | Compound | inhibition [1] [%] | IC50 (Trypanosoma cruzi [2]) [µM] | Activity [3] | Activity (Trypanosoma cruzi [4]) | IC50 [5] [µM] | Activity (Trypanosoma cruzi [6])
1 | CC(=O)N[C@H]1[C@@H](OC[C@@H]2NC(=O)[C@H](CC(=O)O)NC2=O)O[C@H](CO)[C@H](O)[C@@H]1O | 25 | 282 | Non-toxic |  |  | 
2 | CC(=O)N[C@H]1[C@@H](OC[C@H](N)C(=O)O)O[C@H](CO)[C@H](O)[C@@H]1O | 57 | > 500 | Non-toxic |  |  | 
3 | O=C(Cn1ccnc1[N+](=O)[O-])NCc1ccccc1 [BENZNIDAZOLE] |  | 30 |  | Active |  | 
4 | CC(=O)N[C@H]1[C@@H](O[C@H](C)[C@H](N)C(=O)O)O[C@H](CO)[C@H](O)[C@@H]1O | 79 | > 500 | Non-toxic |  | 320 | 
5 | CC(=O)N[C@H]1[C@@H](O[C@H](C)[C@@H]2NC(=O)[C@H](CC(=O)O)NC2=O)O[C@H](CO)[C@H](O)[C@@H]1O | 13 | 124 | Non-toxic |  |  | Dose-dependent effect
